Compound activity as filed in PubChem BioAssay.
Shown are actives, neighbours in structure and some others; about 3.7% of the full set was active somewhere.
KCNK9 inh: human KCNK9 channel inhibition. B-score at 10 µM. actives 1.2% (n = 310,000). HEK293 KCNK9, FluxOR thallium flux fluorescence; stronger effect = lower value;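 active = ratio B-score over 3 SD below the library mean, with starting fluorescence within 5 SD of its mean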;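 also: negative B-score means less thallium flux so channel inhibition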
Target sequence (Q9NPC2 whole entry, looked up): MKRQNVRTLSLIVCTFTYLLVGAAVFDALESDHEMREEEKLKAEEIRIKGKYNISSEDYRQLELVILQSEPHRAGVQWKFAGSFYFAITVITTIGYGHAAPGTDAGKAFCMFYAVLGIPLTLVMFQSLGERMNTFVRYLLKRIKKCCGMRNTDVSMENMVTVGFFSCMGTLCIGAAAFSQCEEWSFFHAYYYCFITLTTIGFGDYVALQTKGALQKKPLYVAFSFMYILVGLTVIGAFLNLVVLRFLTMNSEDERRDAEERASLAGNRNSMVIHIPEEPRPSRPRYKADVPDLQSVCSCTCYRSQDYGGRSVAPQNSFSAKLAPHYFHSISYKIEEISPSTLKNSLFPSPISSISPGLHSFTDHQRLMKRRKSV
KCNK3 inh: human KCNK3 channel inhibition, primary screen. actives 0.84% (n = 340,000). AID 602410. B-score at 10 µM. CHO-KCNK3 thallium flux, FluxOR fluorescence; stronger effect = lower value;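 active = B-score under library mean minus 4 SD, starting fluorescence ratio at most library mean plus 5 SD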;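 also: more negative B-score means stronger inhibition of thallium flux through KCNK3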
Kir21 block: Kir2.1 (mouse) channel inhibition. P35561. HEK293-Kir2.1, FluxOR thallium flux fluorescence; stronger effect = lower value. B-score at 10 µM. actives 0.85% (n = 310,000);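 active = fluorescence ratio B-score at or below minus 3 SD of library scores, with starting-brightness B-score within 2 SD, cut at about -4.2 in these data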;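 also: channel flux triggered by added potassium and thallium sulfate stimulus; B-score of peak minus minimum fluorescence over baseline after thallium stimulus; more negative B-score means stronger Kir2.1 block with less thallium influx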
KCNQ1 inh: inhibitors of human KCNQ1 potassium channel. P51787. CHO-K1 KCNQ1, FluxOR thallium flux fluorescence; stronger effect = higher value. B-score at 10 µM. actives 1.3% (n = 310,000);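 active = compounds whose thallium flux B-score, printed positive for inhibition, exceeds three library SD while starting fluorescence stays within three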;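 also: channel opened by potassium depolarization with thallium stimulus after 20 min compound exposure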
KCNQ1 pot: human KCNQ1 channel potentiation or activation | B-score at 10 µM | P51787 | CHO-K1 KCNQ1, thallium flux FluxOR fluorescence; stronger effect = higher value | actives 0.35% (n = 310,000);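 active = fluorescence ratio B-score, a plate-corrected score, at least three library SD, with initial intensity B-score within 5 SD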
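Assay system: CHO-K1 cells stably expressing KCNQ1; Medium: assay buffer with matched DMSO; Also added: K+/Tl+ depolarizing stimulus; Dosing: single dose; Timing: dye 90 min, compound 20 min, room temperature; Measured by: kinetic FluxOR thallium fluorescence, 10-s 1-Hz baseline, 110-s post-stimulus read; Read-out: peak-minus-minimum fluorescence over initial fluorescence, negative-control normalized, B-scored.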
hERG rescue: shields human hERG channel from block by proarrhythmic agents | Q12809 | CHO-hERG, FluxOR thallium flux, dofetilide IC70 present | activation (rescue from dofetilide block), less the hit threshold, % at 10 µM | actives 0.51% (n = 310,000);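 active = activation above the mean of controls blocked by dofetilide plus 5 SD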;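 also: thallium influx through hERG after potassium depolarization seen as dye fluorescence rise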
Starred values were filed as active, the others as inactive; i = inactive; · = no result given.

SMILES	KCNK9 inh	KCNK3 inh	Kir21 block	KCNQ1 inh	KCNQ1 pot	hERG rescue
N=c1c2c(-c3ccccc3)c(-c3ccccc3)n(Cc3ccccc3)c2ncn1CCCn1ccnc1	i	i	-8.7*	i	i	-20
O=C(NNc1c2ccccc2nc2ccccc12)c1ccccc1O	i	i	0	i	i	-11
O=C1CC2(CCCCC2)Oc2ccccc21	i	i	-0.04	i	i	5.4*
Cc1ccc(C)c(OCC(O)CN2CCc3ccccc3C2)c1C (configuration not stated)	i	i	-5.7*	i	i	-11
COc1ccc(CNCCC(c2ccccc2)c2ccc3c(c2)OCO3)cc1 (configuration not stated)	i	i	-8.1*	i	i	-16
CCOC(=O)c1ccc(/C=C2/C=C(c3ccccc3)N(c3ccc(Cl)c(C(=O)O)c3)C2=O)cc1	i	i	-6.6	11*	i	-24
Cc1nn(CC2CC2)c(=O)n1-c1ccc(F)cc1	i	i	0.51	i	10*	0
O=C(Oc1ccccc1F)c1ccc2c(=O)n3c(nc2c1)CCC3	i	i	-0.17	i	i	-10
CN(Cc1ccccc1)C(=O)c1ccc(NC(=O)Cc2ccc(NC(=O)C3CCCN(C(=O)CCc4ccccc4)C3)cc2)cc1 (configuration not stated)	·	i	·	·	·	·
CCOC(=O)CS(=O)(=O)c1nc(-c2ccccc2)cc(C(F)(F)F)n1	i	i	-7.1*	i	i	-15
CC1CCC(NC(=O)c2cccn2C)CC1 (configuration not stated)	·	i	·	·	·	·
O=C(NCc1ccc(F)cc1)C(=O)Nc1nc(C23CC4CC(CC(C4)C2)C3)cs1	i	i	-0.66	i	i	4.9*
Cc1ccc([N+](=O)[O-])c2c1C(N1CC(C)OC(C)C1)C(C)(C)O2 (configuration not stated)	i	i	-0.4	i	i	5.4*
CCCn1c(SCC(=O)N2c3ccccc3CC2C)n[nH]c1=O (configuration not stated)	·	i	·	·	·	·
COc1cc(NC(=O)c2cc(-c3cccnc3)nc3ccc(C)cc23)c(OC)cc1Cl	i	·	-2.2	i	i	6.5*
CC(c1cccs1)N(Cc1ccco1)C(=S)Nc1ccc(F)c(Cl)c1 (configuration not stated)	i	i	-0.25	10*	i	-15
CCOc1ccc(NS(=O)(=O)c2cc(C(=O)N3CC(C)OC(C)C3)ccc2C)cc1 (configuration not stated)	i	i	-0.8	i	i	-9
O=C(NC(=S)Nc1nc2ccccc2s1)c1ccco1	i	i	0.11	i	34*	9.2*
O=C(COC(=O)c1cc(-c2cccc3ccccc23)nc2ccccc12)NC1CCS(=O)(=O)C1 (configuration not stated)	i	i	-0.87	i	i	-16
CC(=O)c1ccc(S(=O)(=O)Nc2cc3c(cc2C(C)=O)OCO3)cc1	i	i	-1	i	i	-5
O=C(COC(=O)C1(c2ccccc2F)CCCC1)NCc1cccs1	i	i	-6.8*	i	i	-6
Cc1ccc(NC(=S)NCC(O)c2ccccc2)c(C)c1 (configuration not stated)	i	i	0.2	i	i	-3
CCOC(=O)Cn1c(=N)n(CCOc2ccc3ccccc3c2)c2ccccc21	i	i	-11*	i	i	-18
CCOP(=O)(OCC)C(NCc1ccccc1)c1ccc(Br)cc1 (configuration not stated)	i	i	-4.3*	i	i	-2
COc1cc(OC)cc(C(=O)NCC(C)NC(=O)c2cc(OC)cc(OC)c2)c1 (configuration not stated)	i	i	0.2	i	i	-7
SMILES	KCNK9 inh	KCNK3 inh	Kir21 block	KCNQ1 inh	KCNQ1 pot	hERG rescue
O=C(Nc1ccc(C(O)(C(F)(F)F)C(F)(F)F)cc1)c1ccc(Cl)c([N+](=O)[O-])c1	i	i	-1.5	6*	i	-50
Cc1cccc(Nc2nc(NCc3ccco3)nc(N)c2[N+](=O)[O-])c1	i	i	0.32	i	i	-9
COC(=O)C1=C(C)N(Cc2ccc(C)cc2)C(=O)/C1=C\c1cc(OC)c(OC)c(OC)c1	-6.6*	i	-0.7	i	i	-14
CCCC[N+](CC#Cc1ccccc1)(CCCC)CCCS(=O)(=O)[O-]	i	i	-0.17	i	i	-5
c1csc(COc2ccccc2CNC2CCCCC2)c1	i	i	-4.2*	i	i	-6
O=C(Nc1csnn1)c1csnn1	i	i	-0.27	i	i	-8
